Results as given in ChEMBL document CHEMBL4020757, “Lathyrol and epoxylathyrol derivatives: Modulation of Cdr1p and Mdr1p drug-efflux transporters of Candida albicans in Saccharomyces cerevisiae model” (Bioorg Med Chem, 2017).
Converted amounts (≈) assume the structure as drawn.

Tests used:
[1] = system: Saccharomyces cerevisiae; assay: Resistance index, ratio of MIC80 for Saccharomyces cerevisiae AD over-expressing Candida albicans CDR1 to MIC80 for Saccharomyces cerevisiae AD1-8u(-); assay type: functional
Method in brief: (§1)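 Yeast (10⁴ cells) grown in YEPD at 30 °C for 48 h with inhibitors at 0.25-400 μM (DMSO stocks); growth read by optical density, inhibitor-free growth set as 100%. MIC80 = concentration giving 80% growth inhibition. RI = MIC80 in AD-CDR1 or AD-MDR1 divided by MIC80 in control AD1-8u⁻. Means ± SD, duplicate samples, at least three independent experiments.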

[2] = system: Saccharomyces cerevisiae; assay: Resistance index, ratio of MIC80 for Saccharomyces cerevisiae AD over-expressing Candida albicans MDR1 to MIC80 for Saccharomyces cerevisiae AD1-8u(-); assay type: functional; method in brief: as §1
[3] = system: Candida albicans; assay: Inhibition of Candida albicans CDR1 expressed in Saccharomyces cerevisiae AD assessed as potentiation of fluconazole-induced antifungal activity against Saccharomyces cerevisiae AD by checkerboard method
Method in brief: (§2)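 Checkerboard per CLSI in AD1-8u⁻ control, AD-CDR1 or AD-MDR1 cells (10⁴ cells) grown 48 h at 30 °C. Fluconazole 4-209 μM crossed with compound 0.25-400 μM. Growth read by optical density. FIC of each agent is its MIC in combination divided by its MIC alone. FICI is the sum of the fluconazole and compound FICs, with values below 0.5 taken as synergy.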

[4] = system: Saccharomyces cerevisiae; assay: Antifungal activity against Saccharomyces cerevisiae AD over-expressing Candida albicans CDR1 after 48 hrs; assay type: functional; method in brief: as §1
[5] = system: Candida albicans; assay: Inhibition of Candida albicans MDR1 expressed in Saccharomyces cerevisiae AD assessed as reduction in nile red dye efflux at 70 uM after 30 mins by flow cytometry relative to control
Method in brief: (§3)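 AD-CDR1 or AD-MDR1 cells grown in YEPD at 30 °C with shaking from OD600 0.1 to 0.25, then resuspended as a 5% suspension in 1:2 YEPD:water. Nile Red (final 7 μM) added with or without compound at 70 μM, 30 min at 30 °C. Cells washed twice and 10,000 cells analysed by flow cytometry. Efflux rate expressed relative to untreated control cells. Means ± SD, three independent experiments.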

[6] = system: Candida albicans; assay: Inhibition of Candida albicans CDR1 expressed in Saccharomyces cerevisiae AD assessed as ratio of compound MIC80 in combinantion with fluconazole to compound alone MIC80 for Saccharomyces cerevisiae AD by checkerboard method
Method in brief: (§4)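 Checkerboard per CLSI with 10⁴ cells of AD-CDR1, AD-MDR1 or AD1-8u⁻, grown 48 h at 30 °C. Fluconazole 4-209 μM crossed with compound 0.25-400 μM, growth read by optical density. Compound FIC is the compound MIC in combination with fluconazole divided by its MIC alone.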

[7] = system: Saccharomyces cerevisiae; assay: Synergistic antifungal activity against Saccharomyces cerevisiae AD1-8u(-) assessed as ratio of compound MIC80 in combinantion with fluconazole to compound alone MIC80 by checkerboard method; assay type: functional; method in brief: as §4
[8] = system: Candida albicans; assay: Inhibition of Candida albicans MDR1 expressed in Saccharomyces cerevisiae AD assessed as ratio of compound MIC80 in combinantion with fluconazole to compound alone MIC80 for Saccharomyces cerevisiae AD by checkerboard method; method in brief: as §4
[9] = system: Candida albicans; assay: Inhibition of Candida albicans CDR1 expressed in Saccharomyces cerevisiae AD assessed as reduction in nile red dye efflux at 70 uM after 30 mins by flow cytometry relative to control; method in brief: as §3
[10] = system: Saccharomyces cerevisiae; assay: Antifungal activity against Saccharomyces cerevisiae AD over-expressing Candida albicans MDR1 after 48 hrs; assay type: functional; method in brief: as §1
[11] = system: Saccharomyces cerevisiae; assay: Antifungal activity against Saccharomyces cerevisiae AD1-8u(-) after 48 hrs; assay type: functional
Method in brief: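 S. cerevisiae AD1-8u⁻ control strain revived from glycerol stock on YEPD plates and grown in YEPD at 30 °C. 10⁴ cells exposed to compound at 0.25-400 μM for 48 h at 30 °C. Growth read as optical density, with no-inhibitor growth as 100%. MIC80 is the concentration giving 80% growth inhibition. Means ± SD of duplicates from at least three independent experiments.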

[12] = system: Saccharomyces cerevisiae; assay: Potentiation of fluconazole-induced antifungal activity against Saccharomyces cerevisiae AD1-8u(-) by checkerboard method; assay type: functional; method in brief: as §2
[13] = system: Candida albicans; assay: Inhibition of Candida albicans MDR1 expressed in Saccharomyces cerevisiae AD assessed as potentiation of fluconazole-induced antifungal activity against Saccharomyces cerevisiae AD by checkerboard method; method in brief: as §2
[14] = Lipophilicity, log P of the compound; assay type: physicochemical; details: octanol/water
[15] = system: Candida albicans; assay: Inhibition of Candida albicans CDR1 expressed in Saccharomyces cerevisiae AD assessed as potentiation of fluconazole-induced antifungal activity against Saccharomyces cerevisiae AD by measuring fold reduction in fluconazole MIC80 by checkerboard method
Method in brief: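 AD-CDR1 cells (10⁴) grown 48 h at 30 °C in a CLSI checkerboard, fluconazole 4-209 μM crossed with compound 0.25-400 μM, growth read by optical density. Fold reduction is derived from the fluconazole MIC alone versus the fluconazole MIC in combination.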

SMILES | Ratio [1] | Ratio [2] | fractional inhibitory concentration index (FICI) [3] | MIC80 [4] | inhibition [5] | Ratio [6] | Ratio [7] | Ratio [8] | inhibition [9] | MIC80 [10] | MIC80 [11] | fractional inhibitory concentration index (FICI) [12] | fractional inhibitory concentration index (FICI) [13] | logP [14] | fold change (FC) [15]
C=C1CC[C@H]2[C@@H](/C=C(\C)C(=O)[C@@]3(O)C[C@H](C)[C@H](O)[C@@H]3[C@H]1OC(=O)c1cccc(C(F)(F)F)c1)C2(C)C | 0.99 | 0.87 | 0.52 | 982 µM (≈ 497 µg/mL) | 25% | 0.5 | 1 | 1 | 70% | 867 µM (≈ 439 µg/mL) | 988 µM (≈ 500 µg/mL) | 2 | 1.3 | 3.41 | 52
CCC(=O)O[C@@H]1[C@@H]2[C@@H](OC(C)=O)[C@]3(CC[C@H]4[C@@H](/C=C(\C)C(=O)[C@@]2(OC(C)=O)C[C@@H]1C)C4(C)C)CO3 | 0.98 | 0.97 | 0.54 | 501 µM (≈ 246 µg/mL) | 20% | 0.5 | 1 | 1 | 10% | 498 µM (≈ 244 µg/mL) | 510 µM (≈ 250 µg/mL) | 2 | 1.3 | 2.32 | 23
C/C1=C\[C@@H]2[C@H](CC[C@]3(CO3)[C@H](OC(=O)c3ccccc3)[C@H]3[C@@H](OC(=O)c4ccccc4)[C@@H](C)C[C@]3(O)C1=O)C2(C)C | 0.89 | 0.98 | 1.4 | 803 µM (≈ 449 µg/mL) | 80% | 1 | 1 | 1 | 25% | 880 µM (≈ 492 µg/mL) | 896 µM (≈ 501 µg/mL) | 2 | 1.3 | 4.6 | 
C=C1CC[C@H]2[C@@H](/C=C(\C)C(=O)[C@@]3(O)C[C@H](C)[C@H](O)[C@@H]3[C@H]1OC(=O)c1ccccc1)C2(C)C | 0.95 | 0.93 | 1.4 | 1090 µM (≈ 478 µg/mL) | 35% | 1 | 1 | 1 | 85% | 1070 µM (≈ 468 µg/mL) | 1140 µM (≈ 500 µg/mL) | 2 | 1.3 | 3.19 | 
C/C1=C\[C@@H]2[C@H](CC[C@]3(CO3)[C@H](OC(=O)Cc3ccccc3)[C@H]3[C@@H](OC(=O)Cc4ccccc4)[C@@H](C)C[C@]3(O)C1=O)C2(C)C | 0.88 | 0.92 | 1.4 | 756 µM (≈ 444 µg/mL) | 15% | 1 | 1 | 1 | 10% | 788 µM (≈ 462 µg/mL) | 853 µM (≈ 500 µg/mL) | 2 | 1.3 | 4.91 | 
C=C1CC[C@H]2[C@@H](/C=C(\C)C(=O)[C@@]3(O)C[C@H](C)[C@H](O)[C@@H]3[C@H]1OC(=O)c1ccc(C(F)(F)F)cc1)C2(C)C | 0.91 | 0.9 | 1.4 | 900 µM (≈ 456 µg/mL) | 15% | 1 | 1 | 1 | 70% | 896 µM (≈ 454 µg/mL) | 988 µM (≈ 500 µg/mL) | 2 | 1.3 | 4.16 | 
CCCC(=O)O[C@@H]1[C@@H]2[C@@H](OC(=O)CCC)[C@]3(CC[C@H]4[C@@H](/C=C(\C)C(=O)[C@@]2(OC(=O)CCC)C[C@@H]1C)C4(C)C)CO3 | 0.85 | 0.89 | 1.4 | 762 µM (≈ 427 µg/mL) | 85% | 1 | 1 | 1 | 35% | 801 µM (≈ 449 µg/mL) | 892 µM (≈ 500 µg/mL) | 2 | 1.3 | 4.3 | 
